{"source": "paper PMC7076145", "about": "(Journal of Advanced Research, 2020)", "key": {"[1]": {"system": "cytokine (TNF-α) production in human leukemia cell line (THP-1)", "experiment": "Cytokine", "assay_type": "cell-based", "conditions": "THP-1 cells, LPS 50 ng/mL, 240 min; for inhibition of cytokine (TNF-α) production: test concentration not given", "in_short": "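THP-1 cells grown in RPMI-1640 with 50 µM mercaptoethanol, 1 mM sodium pyruvate, 10% FBS, 5.5 mM glucose, 2 mM L-glutamine and 10 mM HEPES, then plated at 70% confluency. Cells differentiated to macrophage-like cells with PMA 20 ng/mL for 24 h (37 °C, 5% CO2). E. coli LPS B added with test compound for 240 min. Supernatant TNF-α measured by human DuoSet ELISA.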"}, "T-cell proliferation": {"system": "T-cell proliferation", "experiment": "T-cells proliferation assay", "assay_type": "cell-based, human", "conditions": "for IC50: Homo sapiens, T-cell, 48 h, read-out: IC50 against T-cell proliferation", "in_short": "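PBMCs came from heparinized healthy human blood. Blood was diluted 1:1 with RPMI-1640, layered on LSM and spun at 400 g for 20 min at 25 °C. The buffy layer was washed at 4 °C and resuspended in RPMI with 5% FBS. Cells were activated with PHA-L, given test compound at several concentrations in triplicate, and incubated 2 days at 37 °C, 5% CO2. Alamar Blue (one-tenth volume) was added for 4 h; absorbance read at 570 and 600 nm.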"}, "[2]": {"conditions": "human T-lymphocytes, phytohemagglutinin-L 7.5 μg/mL, 2 days"}}}
{"molecule": "17β-Hydroxy-1-methyl-3-oxo-5α-androst-1-en [Compound 8]", "values": [{"measurement": "inhibition of cytokine (TNF-α) production", "setting": "[1]", "value": "69.7 ± 1.4", "unit": "%"}, {"measurement": "IC50 against T-cell proliferation", "setting": "T-cell proliferation; [2]", "value": "21.1 ± 0.04", "unit": "µg/mL"}]}
{"molecule": "CC(=O)O[C@H]1CC[C@H]2[C@@H]3CC[C@H]4CC(=O)C=C(C)[C@]4(C)[C@H]3CC[C@]12C", "note": "[Compound 1, Metenolone acetate, reference compound]", "values": [{"measurement": "inhibition of cytokine (TNF-α) production", "setting": "[1]", "value": "62.5 ± 4.4", "unit": "%"}, {"measurement": "activity against T-cell proliferation (in words)", "setting": "T-cell proliferation; [2]", "value": "inactive"}]}
{"molecule": "CC(=O)OC1CC[C@H]2[C@@H]3C[C@H](O)[C@H]4CC(=O)C=C(C)[C@]4(C)[C@H]3CC[C@]12C", "note": "(stereo partly drawn) [Compound 2, 6α-Hydroxy-1-methyl-3-oxo-5α-androst-1-en-17-yl acetate]", "values": [{"measurement": "inhibition of cytokine (TNF-α) production", "setting": "[1]", "value": "73.4 ± 0.6", "unit": "%"}, {"measurement": "IC50", "setting": "T-cell proliferation", "value": "68.9 ± 0.02", "unit": "µg/mL"}]}
{"molecule": "CC(=O)OC1CC[C@H]2[C@@H]3[C@@H](O)C[C@H]4CC(=O)C=C(C)[C@]4(C)[C@H]3CC[C@]12C", "note": "(stereo partly drawn) [Compound 4, 7β-Hydroxy-1-methyl-3-oxo-5α-androst-1-en-17-yl acetate]", "values": [{"measurement": "inhibition of cytokine (TNF-α) production", "setting": "[1]", "value": "33.5 ± 6.6", "unit": "%"}, {"measurement": "activity against T-cell proliferation (in words)", "setting": "T-cell proliferation; [2]", "value": "inactive"}]}
{"molecule": "CC(=O)OC1C[C@@H](O)[C@H]2[C@@H]3CC[C@H]4CC(=O)C=C(C)[C@]4(C)[C@H]3CC[C@]12C", "note": "(stereo partly drawn) [Compound 6, 15β-Hydroxy-1-methyl-3-oxo-5α-androst-1-en-17-yl acetate]", "values": [{"measurement": "inhibition of cytokine (TNF-α) production", "setting": "[1]", "value": "37.8 ± 1.1", "unit": "%"}, {"measurement": "activity against T-cell proliferation (in words)", "setting": "T-cell proliferation; [2]", "value": "inactive"}]}
{"molecule": "CC1=CC(=O)C=C2CC[C@@H]3[C@H](CC[C@]4(C)[C@@H](O)CC[C@@H]34)[C@@]12C", "note": "[Compound 7, 17β-Hydroxy-1-methyl-3-oxoandrosta-1,4-dien]", "values": [{"measurement": "inhibition of cytokine (TNF-α) production", "setting": "[1]", "value": "46.6 ± 5.2", "unit": "%"}, {"measurement": "activity against T-cell proliferation (in words)", "setting": "T-cell proliferation; [2]", "value": "inactive"}]}
{"molecule": "CC1=CC(=O)C[C@H]2CC[C@H]3[C@@H]4CC[C@H](O)[C@@]4(C)CC[C@@H]3[C@@]12C", "note": "[Compound 9, 17β-Hydroxy-1-methyl-3-oxo-5β-androst-1-en]", "values": [{"measurement": "activity against cytokine (TNF-α) production (in words)", "setting": "[1]", "value": "inactive"}]}
{"molecule": "CC1=CC(=O)C[C@H]2CC[C@@H]3[C@H](CC[C@]4(C)C(=O)CC[C@@H]34)[C@@]12C", "note": "[Compound 10, 1-Methyl-5β-androst-1-en-3,17-dione]", "values": [{"measurement": "inhibition of cytokine (TNF-α) production", "setting": "[1]", "value": "73.2 ± 0.3", "unit": "%"}]}
{"molecule": "CC1=CC(=O)C=C2CC[C@@H]3[C@H](C[C@@H](O)[C@]4(C)[C@@H](O)CC[C@@H]34)[C@@]12C", "note": "[Compound 11, 12β,17β-Dihydroxy-1-methyl-3-oxoandrosta-1,4-dien]", "values": [{"measurement": "inhibition of cytokine (TNF-α) production", "setting": "[1]", "value": "60.1 ± 3.3", "unit": "%"}]}
{"molecule": "C[C@H]1CC(=O)C[C@@H]2CC[C@H]3[C@@H]4CC[C@H](O)[C@@]4(C)CC[C@@H]3[C@]21C", "note": "[Compound 13, 17β-Hydroxy-1α-methyl-5α-androstan-3-one]", "values": [{"measurement": "activity against cytokine (TNF-α) production (in words)", "setting": "[1]", "value": "inactive"}]}
{"molecule": "CC1=CC(=O)C[C@@H]2C[C@H](O)[C@H]3[C@@H]4[C@H](O)C[C@H](O)[C@@]4(C)CC[C@@H]3[C@@]12C", "note": "[Compound 14, 7β,15β,17β-trihydroxy-1-methyl-3-oxo-5α-androst-1-en]", "values": [{"measurement": "inhibition of cytokine (TNF-α) production", "setting": "[1]", "value": "52.9 ± 2.4", "unit": "%"}]}
{"molecule": "C[C@]12C=CC(=O)C=C1CC[C@@H]1[C@@H]2[C@@H](O)C[C@@]2(C)[C@H]1CC[C@]2(O)C(=O)CO", "note": "[prednisolone, reference compound]", "values": [{"measurement": "IC50", "setting": "T-cell proliferation", "value": "3.51 ± 0.03", "unit": "µg/mL"}]}
